The subject of one assay is Candida parapsilosis. In words: In vitro minimum inhibitory concentration (MIC) against isolates of Candida parapsilosis in Sabouraud's dextrose broth. The format is functional. The conditions noted are these: Lodderomyces parapsilosis. In short, it runs like this:
(§1)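 Tube broth dilution in Sabouraud's dextrose broth, pH 6.5. Compounds were dissolved in Me₂SO and serially diluted in medium, then incubated at 30 °C. Growth control was read at 48 h for Candida albicans and C. parapsilosis, 72 h for Aspergillus fumigatus, and 7 days for Sporothrix schenckii and the dermatophytes. MIC is the lowest concentration with no macroscopic growth.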

For a further assay, the system named is Epidermophyton floccosum. In words: In vitro minimum inhibitory concentration (MIC) against isolates of Epidermophyton floccosum in Sabouraud's dextrose broth. The class given is functional. The method, boiled down: as §1
For another assay, the system named is Microsporum canis. In words: In vitro minimum inhibitory concentration (MIC) against isolates of Microsporum canis in Sabouraud's dextrose broth. The format is functional. The method, boiled down:
as §1

A further assay deals with Sporothrix schenckii. As to the kind of experiment: In vitro minimum inhibitory concentration (MIC) against isolates of Sporothrix schenck ii in Sabouraud's dextrose broth. The class given is functional. The method, boiled down:
as §1

The subject of a further assay is Trichophyton benhamiae. In words: In vitro minimum inhibitory concentration (MIC) against isolates of Trichophyton mentagrophytes in Sabouraud's dextrose broth. The format is functional, Arthroderma benhamiae. The method, boiled down: as §1
In a further assay the test system is Aspergillus fumigatus. As to the kind of experiment: In vitro minimum inhibitory concentration (MIC) against isolates of Aspergillus fumigatus in Sabouraud's dextrose broth. The format is functional. In short, it runs like this: as §1
In the next assay the test system is Candida albicans. In words: In vitro minimum inhibitory concentration (MIC) against isolates of Candida albicans in Sabouraud's dextrose broth. The class given is functional. The method, boiled down: as §1
Assay [1] deals with Cavia porcellus. As to the kind of experiment: Compound was evaluated in vivo for the activity (% mycological cure) by oral treatment of guinea pig dermatophytosis caused by Trichophyton mentagrophytes. Dose =5 mg/kg/day. The class given is functional. In short, it runs like this: (§2)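 Guinea pigs, 8–10 per dose, with shorn lumbar backs were inoculated over a 3.5 cm circle with 0.1 mL Sabouraud 2% dextrose broth carrying 10^6 cfu T. mentagrophytes. Compound in miglyol 812 was given as 0.5 mL by stomach tube once daily for 9 days from the inoculation day. One day after the last dose, hairs from lesions were cultured and hair-root regions examined microscopically for fungal growth.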

Assay [2] deals with Cavia porcellus. As to the kind of experiment: Compound was evaluated in vivo for the activity (% mycological cure) by oral treatment of guinea pig dermatophytosis caused by Trichophyton mentagrophytes. Dose = 10 mg/kg/day. The format is functional. The method, boiled down:
as §2

In assay [3] the test system is Cavia porcellus. As to the kind of experiment: Compound was evaluated in vivo for the activity (% mycological cure) by oral treatment of guinea pig dermatophytosis caused by Trichophyton mentagrophytes. Dose = 150 mg/kg/day. The format is functional. The method, boiled down:
as §2

The test system of assay [4] is Cavia porcellus. As to the kind of experiment: Compound was evaluated in vivo for the activity (% mycological cure) by topical treatment of guinea pig dermatophytosis caused by Trichophyton mentagrophytes (0.125% of compound). The class given is functional. The method, boiled down: (§3)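 Infection model: 8–10 guinea pigs per dose level, lumbar backs shorn, 10^6 cfu T. mentagrophytes in 0.1 mL Sabouraud 2% dextrose broth applied over a 3.5 cm diameter area. Starting 48 h post-inoculation, 0.4 mL compound solution in PEG 400/ethanol 75/25 (v/v) was spread on the lesion once daily for 7 days. Read-out on day 3 after the last treatment: hair cultures checked microscopically for growth at hair roots.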

The test system of assay [5] is Cavia porcellus. As to the kind of experiment: Compound was evaluated in vivo for the activity (% mycological cure) by topical treatment of guinea pig dermatophytosis caused by Trichophyton mentagrophytes (0.5% of compound). The format is functional. The method, boiled down:
as §3

Assay [6] deals with Cavia porcellus. As to the kind of experiment: Compound was evaluated in vivo for the activity (% mycological cure) by oral treatment of guinea pig dermatophytosis caused by Trichophyton mentagrophytes. Dose = 75 mg/kg/day. The class given is functional. In short, it runs like this: as §2
In assay [7] the test system is Cavia porcellus. In words: Compound was evaluated in vivo for the activity (% mycological cure) by oral treatment of guinea pig dermatophytosis caused by Trichophyton mentagrophytes. Dose = 37.5 mg/kg/day. The format is functional. In short, it runs like this: as §2
Assay [8] has as its system Cavia porcellus. In words: Compound was evaluated in vivo for the activity (% mycological cure) by oral treatment of guinea pig dermatophytosis caused by Trichophyton mentagrophytes. Dose = 5 mg/kg/day. The class given is functional. In short, it runs like this:
as §2

Values after ≈ are worked out from the molar mass of the structure shown.

In the case of `CCCCC#C/C=C\CN(C)Cc1cccc2ccccc12`, the MIC stood at 100 µg/mL (≈ 343 µM) in the assay on Candida parapsilosis; 100 µg/mL (≈ 343 µM) in the assay on Epidermophyton floccosum; 0.2 µg/mL (≈ 0.686 µM) in the assay with Microsporum canis; 50 µg/mL (≈ 172 µM) against Sporothrix schenckii; 0.2 µg/mL (≈ 0.686 µM) in the assay on Trichophyton benhamiae.
Turning to `CCCCC#CC#CCN(C)Cc1cccc2ccccc12`, the MIC with Candida parapsilosis came to 100 µg/mL (≈ 346 µM); against Epidermophyton floccosum it was 3.1 µg/mL (≈ 10.7 µM); with Microsporum canis, 0.8 µg/mL (≈ 2.76 µM); in the assay on Sporothrix schenckii it was 100 µg/mL (≈ 346 µM); against Trichophyton benhamiae it was 0.2 µg/mL (≈ 0.691 µM).
For the compound `CCC(C)C#C/C=C/CN(C)Cc1cccc2ccccc12` (configuration not stated), the MIC in the assay with Aspergillus fumigatus came to 100 µg/mL (≈ 343 µM); with Candida albicans, 100 µg/mL (≈ 343 µM); against Candida parapsilosis, 0.4 µg/mL (≈ 1.37 µM); against Epidermophyton floccosum, 0.006 µg/mL (≈ 0.0206 µM); against Microsporum canis, 0.006 µg/mL (≈ 0.0206 µM); against Sporothrix schenckii, 0.8 µg/mL (≈ 2.75 µM). In the assay on Trichophyton benhamiae, this compound had an MIC of 0.01 µg/mL (≈ 0.0343 µM). The Activity in the assay with Cavia porcellus [1] is recorded as 23%; with Cavia porcellus [2], 75%.
Regarding `CCCC/C=C/C=C/CN(C)Cc1cccc2ccccc12`, the MIC was 1.6 µg/mL (≈ 5.45 µM) with Candida parapsilosis; 0.2 µg/mL (≈ 0.682 µM) in the assay with Epidermophyton floccosum; 0.1 µg/mL (≈ 0.341 µM) against Microsporum canis; 3.1 µg/mL (≈ 10.6 µM) in the assay with Sporothrix schenckii; 0.05 µg/mL (≈ 0.17 µM) in the assay on Trichophyton benhamiae. Moreover, the Activity in the assay with Cavia porcellus [3] is 43%; in the assay with Cavia porcellus [4] it was 40%; in the assay on Cavia porcellus [5], 69%.
Regarding `CCCC/C=C/C#CCN(C)Cc1cccc2ccccc12`, the MIC with Candida parapsilosis is > 100 µg/mL; against Epidermophyton floccosum, 1.6 µg/mL (≈ 5.49 µM); in the assay on Microsporum canis it was 0.2 µg/mL (≈ 0.686 µM); in the assay with Sporothrix schenckii, > 100 µg/mL; in the assay on Trichophyton benhamiae, 0.2 µg/mL (≈ 0.686 µM).
Consider `CCCCC#C/C=C/CN(C)Cc1cccc2ccccc12`, for which the MIC was determined as 100 µg/mL (≈ 343 µM) in the assay on Aspergillus fumigatus; 100 µg/mL (≈ 343 µM) in the assay with Candida albicans; 0.4 µg/mL (≈ 1.37 µM) against Candida parapsilosis; 0.01 µg/mL (≈ 0.0343 µM) in the assay on Epidermophyton floccosum; 0.01 µg/mL (≈ 0.0343 µM) against Microsporum canis; 1.6 µg/mL (≈ 5.49 µM) with Sporothrix schenckii. Besides, the MIC in the assay with Trichophyton benhamiae came out at 0.01 µg/mL (≈ 0.0343 µM). Moreover, the Activity in the assay with Cavia porcellus [6] is listed as 100%; in the assay with Cavia porcellus [2], 15%; in the assay with Cavia porcellus [3], 100%; in the assay with Cavia porcellus [7], 83%; with Cavia porcellus [8] it was 0%; in the assay with Cavia porcellus [4], 83%. This compound yielded an Activity with Cavia porcellus [5] of 100%.
For the compound `CN(C/C=C/c1ccccc1)Cc1cccc2ccccc12` [NAFTIFINE], the MIC amounted to 1.6 µg/mL (≈ 5.57 µM) with Candida parapsilosis; 0.2 µg/mL (≈ 0.696 µM) against Epidermophyton floccosum; 0.1 µg/mL (≈ 0.348 µM) in the assay with Microsporum canis; 1.6 µg/mL (≈ 5.57 µM) against Sporothrix schenckii; 0.05 µg/mL (≈ 0.174 µM) with Trichophyton benhamiae. Moreover, the Activity came out at 35% in the assay on Cavia porcellus [4] and 65% in the assay on Cavia porcellus [5].
Regarding `CN(C/C=C/C#CC(C)(C)C)Cc1cccc2ccccc12` [TERBINAFINE], the MIC against Aspergillus fumigatus was 0.8 µg/mL (≈ 2.75 µM); in the assay on Candida albicans it was 25 µg/mL (≈ 85.8 µM); against Candida parapsilosis it was 0.4 µg/mL (≈ 1.37 µM); with Epidermophyton floccosum it was 0.006 µg/mL (≈ 0.0206 µM); in the assay with Microsporum canis, 0.006 µg/mL (≈ 0.0206 µM); in the assay on Sporothrix schenckii it was 0.4 µg/mL (≈ 1.37 µM). The compound also came in with an MIC in the assay with Trichophyton benhamiae of 0.006 µg/mL (≈ 0.0206 µM). Besides, the results for the Activity in the assay with Cavia porcellus [2] and with Cavia porcellus [8] were 100% and 98%, respectively.
